One assay deals with A2780. Briefly: Cytotoxicity against human A2780 cells. The class given is cell-based. The essentials:
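Antiproliferative assay on the A2780 ovarian cell line, reported as IC50 in µM.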

For another assay, the system named is Plasmodium falciparum. The experiment in a line: Antiplasmodial activity against chloroquine-resistant ring stage Plasmodium falciparum Dd2 after 72 hrs by SYBR green 1 dye based assay. The class given is functional, organism-based.
The mark [1] stands for this setting: Homo sapiens, A2780, read-out: IC50.
The mark [2] stands for this setting: Plasmodium falciparum, Dd2, 72 h, read-out: IC50.

For the compound `O=c1c2cc3c(cc2c2cccc4ccn1c42)OCO3`, the values for the IC50 result in the assay with A2780 (a2780) and in the assay with Plasmodium falciparum were “Non-Toxic” and “Not Active”, respectively.

`COc1c2c(cc3c1OCO3)[C@@]13CC[N@@](C2)[C@@H]1[C@H](O)[C@H](OC)C[C@H]3O`: the IC50 is > 60 µM in the assay on A2780 (setting [1]) and 37 µM in the assay with Plasmodium falciparum (setting [2]).

Regarding `COc1c2c(cc3c1OCO3)[C@]13C=C[C@H](OC)C[C@H]1[N@](C2)C[C@H]3OC(C)=O`, the IC50 was > 60 µM in the assay with A2780 (setting [1]) and 35 µM in the assay with Plasmodium falciparum (setting [2]).

For `COc1c2c(cc3c1OCO3)[C@]13C=C[C@H](OC)C[C@H]1[N@](C2)C[C@H]3O`, the IC50 in the assay on A2780 (setting [1]) was > 60 µM; with Plasmodium falciparum (setting [2]), 7.3 µM.

For `CC(=O)O[C@@H]1CC=C2CCN3Cc4cc5c(cc4[C@H]1[C@@H]23)OCO5` [ACETYLCARANINE], the IC50 worked out at 56 µM in the assay on A2780 (setting [1]) and 3.5 µM with Plasmodium falciparum (setting [2]).

For the compound `C[C@@H]1CC[C@H]2[C@@H](C)C(=O)O[C@@H]3O[C@@]4(C)CC[C@@H]1[C@]32OO4` [ARTEMISININ], the IC50 in the assay on Plasmodium falciparum (setting [2]) is 0.0121 µM.

Take `COC1=CC(=O)[C@@]23CCN(Cc4c2cc2c(c4OC)OCO2)[C@@H]3C1` [DISTICHAMINE]: the IC50 is > 60 µM in the assay with A2780 (setting [1]) and > 50 µM in the assay with Plasmodium falciparum (setting [2]).

For the origin of these results see ChEMBL document CHEMBL4177705, “Antiplasmodial alkaloids from bulbs of Amaryllis belladonna Steud” (Bioorg Med Chem Lett, 2018).
